In ChEMBL document CHEMBL1127630, “New dual inhibitors of neutral endopeptidase and angiotensin-converting enzyme: rational design, bioavailability, and pharmacological responses in experimental hypertension” (J Med Chem, 1994):
Blank lines part the entries; values can stand above or below the molecule they belong to.

Legend:
[1] = target: T1, Neprilysin (Mus musculus) (UniProt Q61391); assay: Inhibition of Neutral Endopeptidase activity was measured by using the displacement of [3H]HACBOGly from mouse kidney after 2 hr oral administration; set-up: scale not given: the % may be the effect or the level left
T1 sequence (whole entry): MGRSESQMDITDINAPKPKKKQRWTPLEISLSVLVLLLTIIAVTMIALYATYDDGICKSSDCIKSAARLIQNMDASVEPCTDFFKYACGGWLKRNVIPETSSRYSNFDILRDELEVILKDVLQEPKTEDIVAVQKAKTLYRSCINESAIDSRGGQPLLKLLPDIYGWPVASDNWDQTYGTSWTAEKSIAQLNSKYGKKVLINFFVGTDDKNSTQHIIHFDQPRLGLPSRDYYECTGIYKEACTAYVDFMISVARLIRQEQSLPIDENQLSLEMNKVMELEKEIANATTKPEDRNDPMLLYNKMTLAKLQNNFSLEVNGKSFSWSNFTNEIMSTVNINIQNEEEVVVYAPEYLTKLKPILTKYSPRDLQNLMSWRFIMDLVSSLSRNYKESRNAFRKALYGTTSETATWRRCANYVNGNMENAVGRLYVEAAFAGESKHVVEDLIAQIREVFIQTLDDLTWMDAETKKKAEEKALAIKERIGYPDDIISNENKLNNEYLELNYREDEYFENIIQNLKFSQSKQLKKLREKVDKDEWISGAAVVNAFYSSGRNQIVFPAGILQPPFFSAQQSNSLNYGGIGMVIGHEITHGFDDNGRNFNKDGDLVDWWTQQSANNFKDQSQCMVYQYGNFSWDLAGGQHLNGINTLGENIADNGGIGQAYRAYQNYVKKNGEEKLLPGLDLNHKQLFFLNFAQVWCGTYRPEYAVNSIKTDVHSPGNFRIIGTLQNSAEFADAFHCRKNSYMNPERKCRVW
Outline: (§1)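 Mice dosed orally at 2.6 X 10-6 mol/kg in 10% ethanol/10% cremophor/80% water. [3H]HACBOGly (1 uCi) injected iv at intervals after dosing. Kidneys taken 15 min later, homogenized in 50 mM Tris-HCl pH 7.4 at 4 °C and filtered, radioactivity counted. Inhibition expressed as percent displacement versus control. Nonspecific binding defined with coinjected retrothiorphan (10.000 eq).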

[2] = target: T2, Angiotensin-converting enzyme (Mus musculus) (UniProt P09470); assay: In vivo inhibition of lung ACE was observed at 120 min after oral administration of the compound; assay type: functional, organism-based; set-up: concentration or dose not given beside the values
T2 sequence (whole entry): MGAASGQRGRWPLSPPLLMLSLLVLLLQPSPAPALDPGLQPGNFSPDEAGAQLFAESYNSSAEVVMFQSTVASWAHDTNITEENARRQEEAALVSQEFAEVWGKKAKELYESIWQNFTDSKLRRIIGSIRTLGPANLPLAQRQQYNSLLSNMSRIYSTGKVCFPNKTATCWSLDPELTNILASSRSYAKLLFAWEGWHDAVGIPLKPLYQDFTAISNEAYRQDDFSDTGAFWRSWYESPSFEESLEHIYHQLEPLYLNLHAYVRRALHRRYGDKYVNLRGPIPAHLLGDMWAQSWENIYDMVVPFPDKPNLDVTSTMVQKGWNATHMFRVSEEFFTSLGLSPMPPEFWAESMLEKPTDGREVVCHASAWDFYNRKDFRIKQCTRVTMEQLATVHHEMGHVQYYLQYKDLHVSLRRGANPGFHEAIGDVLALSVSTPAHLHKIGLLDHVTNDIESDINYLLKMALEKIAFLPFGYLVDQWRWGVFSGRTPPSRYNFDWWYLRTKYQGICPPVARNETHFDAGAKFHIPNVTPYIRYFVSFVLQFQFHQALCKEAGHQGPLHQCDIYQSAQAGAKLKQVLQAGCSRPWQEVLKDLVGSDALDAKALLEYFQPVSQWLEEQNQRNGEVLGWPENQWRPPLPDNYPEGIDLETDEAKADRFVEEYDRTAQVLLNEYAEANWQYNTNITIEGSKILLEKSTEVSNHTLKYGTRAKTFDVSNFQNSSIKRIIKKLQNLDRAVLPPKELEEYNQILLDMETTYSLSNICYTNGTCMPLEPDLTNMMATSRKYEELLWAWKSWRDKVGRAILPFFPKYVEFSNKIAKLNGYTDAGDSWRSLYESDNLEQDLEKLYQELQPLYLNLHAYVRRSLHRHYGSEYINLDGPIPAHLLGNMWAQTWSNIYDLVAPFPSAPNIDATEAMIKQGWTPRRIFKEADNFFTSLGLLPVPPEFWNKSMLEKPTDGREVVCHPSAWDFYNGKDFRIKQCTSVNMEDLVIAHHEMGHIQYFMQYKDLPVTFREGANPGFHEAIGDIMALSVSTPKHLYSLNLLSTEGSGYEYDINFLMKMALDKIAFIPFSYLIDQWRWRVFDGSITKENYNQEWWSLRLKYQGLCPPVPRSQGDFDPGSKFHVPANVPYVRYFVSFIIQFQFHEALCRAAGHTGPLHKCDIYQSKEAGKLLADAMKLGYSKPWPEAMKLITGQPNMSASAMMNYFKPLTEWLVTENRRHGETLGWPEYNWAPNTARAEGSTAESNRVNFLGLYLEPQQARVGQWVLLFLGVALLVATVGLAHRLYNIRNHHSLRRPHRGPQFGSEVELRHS

[3] = target: T1, Neprilysin (Mus musculus); assay: Inhibition of Neutral Endopeptidase activity was measured by using the displacement of [3H]-HACBOGly from mouse kidney after 1 hr oral administration; set-up: scale not given: the % may be the effect or the level left; outline: as §1
[4] = target: T2, Angiotensin-converting enzyme (Mus musculus); assay: In vivo inhibition of lung ACE was observed at 30 min after oral administration of the compound; assay type: organism-based; set-up: concentration or dose not given beside the values
[5] = target: T1, Neprilysin (Mus musculus); assay: Inhibition of Neutral Endopeptidase activity was measured by using the displacement of [3H]HACBOGly from mouse kidney after 4 hr oral administration; set-up: scale not given: the % may be the effect or the level left; outline: as §1
[6] = system: Mus musculus; assay: In vivo inhibition of lung ACE was observed at 60 min after oral administration; assay type: functional; set-up: concentration or dose not given beside the values
[7] = target: T2, Angiotensin-converting enzyme (Mus musculus); assay: In vivo inhibition of lung ACE was observed at 240 min after oral administration of the compound; assay type: functional, organism-based; set-up: concentration or dose not given beside the values
[8] = target: T3, Angiotensin-converting enzyme (Mus musculus, UniProt P09470); assay: Inhibitory potency against angiotensin converting enzyme by displacement of [3H]trandolaprilate binding in mouse lung
T3 sequence (P09470 whole entry): T2 sequence (whole entry)

[9] = target: T2, Angiotensin-converting enzyme (Mus musculus); assay: Inhibition of lung Angiotensin Converting Enzyme (ACE) in mouse at a dose of 2.6*10e-5 mol/kg after 20 min oral administration
Outline: (§2)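 Prescreen in mice: single oral dose of 2.6 X 10-5 mol/kg of prodrug (thioacetyl and benzyl ester protected, tested as stereoisomer mixtures). Inhibition of binding of a tritiated ACE probe to lung measured 20 and 60 min after dosing. Mean ± SEM of three experiments, three mice each.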

[10] = target: T2, Angiotensin-converting enzyme (Mus musculus); assay: In vivo inhibition of lung Angiotensin Converting Enzyme (ACE) in mouse at a dose of 2.6*10e-5 mol/kg after 60 min oral administration; assay type: functional, organism-based; outline: as §2

Structure (SMILES): Cc1ccccc1C(C)C(CS)C(=O)NC(Cc1ccc(O)cc1)C(=O)O (stereo not given)
IC50 [8]: 0.21 µM

Structure (SMILES): CC(=O)SCC(C(=O)N[C@@H](C)C(=O)OCc1ccccc1)C(C)c1ccc(F)c(F)c1 (stereo not given in full)
inhibition [9]: 35%
inhibition [10]: 22%

Structure (SMILES): C[C@@H](c1ccccc1)[C@@H](CS)C(=O)N[C@@H](Cc1ccccc1)C(=O)O (stereo in doubt; 48a)
Ki [8]: 0.026 µM

Structure (SMILES): CCCC(NC(=O)C(CS)C(C)c1ccccc1)C(=O)O (stereo not given)
IC50 [8]: 0.004 µM

Structure (SMILES): C[C@@H](c1ccccc1)[C@@H](CS)C(=O)N[C@@H](Cc1ccccc1)C(=O)O (stereo in doubt; 48c)
Ki [8]: 0.0019 µM

Structure (SMILES): C[C@@H](c1ccccc1)[C@@H](CS)C(=O)N[C@@H](Cc1ccccc1)C(=O)O (stereo in doubt; 48b)
Ki [8]: 0.015 µM

Structure (SMILES): CCC(NC(=O)C(CS)C(C)c1ccccc1)C(=O)O (stereo not given)
IC50 [8]: 0.0054 µM

Structure (SMILES): CCCCC(NC(=O)C(CS)C(C)c1ccccc1)C(=O)O (stereo not given)
IC50 [8]: 0.007 µM

Structure (SMILES): O=C(NC(Cc1ccc(O)cc1)C(=O)O)C(CS)Cc1ccccc1 (stereo not given)
IC50 [8]: 0.025 µM

Structure (SMILES): C[C@H](NC(=O)[C@H](CS)[C@@H](C)c1ccccc1)C(=O)O (stereo in doubt; 44d)
Ki [8]: 0.095 µM

Now from value to molecule, other results behind:

Control [1]: 97%
Control [2]: 39%
Control [3]: 100%
Control [4]: 73%
Control [5]: 73%
Control [7]: 30%
Structure (SMILES): CC[C@H](NC(=O)C(CSC(=O)c1ccccc1)C(C)c1ccccc1)C(=O)O (stereo not given in full)
Control [6]: 57%

inhibition [9]: 20%
inhibition [10]: 7%
Structure (SMILES): CC(=O)SCC(C(=O)N[C@@H](Cc1ccc(O)cc1)C(=O)OCc1ccccc1)C(C)c1ccccc1 (stereo not given in full)

IC50 [8]: 0.01 µM
Structure (SMILES): CC(NC(=O)C(CS)C(C)c1ccc(F)cc1)C(=O)O (stereo not given)

Control [2]: 42%
Control [4]: 41%
Control [7]: 16%
Structure (SMILES): CC(c1ccccc1)C(CSC(=O)C12CC3CC(CC(C3)C1)C2)C(=O)N[C@@H](C)C(=O)OCc1ccccc1 (stereo not given in full)
Control [6]: 34%

inhibition [9]: 24%
inhibition [10]: 19%
Structure (SMILES): CC(=O)Oc1ccc(C[C@H](NC(=O)C(CSC(C)=O)C(C)c2ccc(F)c(F)c2)C(=O)OCc2ccccc2)cc1 (stereo not given in full)

IC50 [8]: 0.0045 µM
Structure (SMILES): CC(c1ccc(F)c(F)c1)C(CS)C(=O)NC(Cc1ccc(O)cc1)C(=O)O (stereo not given)

IC50 [8]: 0.004 µM
Structure (SMILES): COc1ccc(C(C)C(CS)C(=O)NC(Cc2ccc(O)cc2)C(=O)O)cc1OC (stereo not given)

Ki [8]: 0.08 µM
Structure (SMILES): C[C@H](NC(=O)[C@H](CS)[C@@H](C)c1ccccc1)C(=O)O (stereo in doubt; 44a)

IC50 [8]: 0.02 µM
Structure (SMILES): CC(c1ccccc1)C(CS)C(=O)N[C@@H](C)C(=O)O (stereo not given in full)

Control [1]: 55%
Control [2]: 49%
Control [3]: 70%
Control [4]: 69%
Control [5]: 46%
Control [7]: 41%
Structure (SMILES): CCC[C@H](NC(=O)C(CSC(=O)c1ccccc1)C(C)c1ccccc1)C(=O)O (stereo not given in full)
Control [6]: 52%

inhibition [9]: 36%
inhibition [10]: 11%
Structure (SMILES): CC(=O)Oc1ccc(C[C@H](NC(=O)C(CSC(C)=O)C(C)c2ccc(F)cc2)C(=O)OCc2ccccc2)cc1 (stereo not given in full)
